Data: ChEMBL document CHEMBL1124558, “Differential effects of a series of hydroxamic acid derivatives on 5-lipoxygenase and cyclooxygenase from neutrophils and 12-lipoxygenase from platelets and their in vivo effects on inflammation and anaphylaxis” (J Med Chem, 1989)

Columns and labels:
[1] = target: T1, Arachidonate 12-lipoxygenase (Rattus norvegicus) (UniProt Q02759); experiment: In vitro inhibitory activity against rat platelet 12-lipoxygenase at 100 uM
T1 sequence (whole entry): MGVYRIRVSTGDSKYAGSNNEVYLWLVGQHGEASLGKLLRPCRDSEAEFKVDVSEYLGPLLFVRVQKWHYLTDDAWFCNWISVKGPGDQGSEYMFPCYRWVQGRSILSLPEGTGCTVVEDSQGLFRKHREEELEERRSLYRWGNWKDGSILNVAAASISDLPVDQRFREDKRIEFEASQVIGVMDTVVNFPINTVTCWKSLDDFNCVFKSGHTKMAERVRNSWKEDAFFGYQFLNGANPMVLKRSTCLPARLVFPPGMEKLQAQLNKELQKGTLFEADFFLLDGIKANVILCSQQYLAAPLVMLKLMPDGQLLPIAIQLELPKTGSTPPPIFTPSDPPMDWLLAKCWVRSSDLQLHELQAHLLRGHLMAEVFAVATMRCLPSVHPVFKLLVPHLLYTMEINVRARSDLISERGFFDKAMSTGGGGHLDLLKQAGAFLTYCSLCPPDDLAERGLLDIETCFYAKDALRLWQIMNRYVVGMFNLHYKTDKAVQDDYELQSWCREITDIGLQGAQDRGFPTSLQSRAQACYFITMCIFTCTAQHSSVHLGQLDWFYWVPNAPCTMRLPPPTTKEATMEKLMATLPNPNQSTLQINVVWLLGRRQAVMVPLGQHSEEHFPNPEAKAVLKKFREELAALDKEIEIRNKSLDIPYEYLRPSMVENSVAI
Procedure, shortened: (§1)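 Cell-free cytosolic 12-lipoxygenase from Sprague-Dawley rat platelets (0.4 mg/mL), preincubated 5 min at 30 °C with compound in DMSO (≤0.1% final), 25 mM Tris pH 7.4, 1 μM indomethacin, 100 μM glutathione; reaction started with 6 μM [14C]arachidonic acid and quenched with citric acid/NDGA after 3 min. 12-HETE isolated by TLC and counted by scintillation; % inhibition, duplicate.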

Cyclooxygenase [2] = target: T2, Cyclooxygenase (Rattus norvegicus, UniProt P35355+Q63921); experiment: (§2) In vitro inhibitory activity against rat polymorphonuclear leukocyte Prostaglandin G/H synthase; format: functional
T2 sequence (P35355 whole entry): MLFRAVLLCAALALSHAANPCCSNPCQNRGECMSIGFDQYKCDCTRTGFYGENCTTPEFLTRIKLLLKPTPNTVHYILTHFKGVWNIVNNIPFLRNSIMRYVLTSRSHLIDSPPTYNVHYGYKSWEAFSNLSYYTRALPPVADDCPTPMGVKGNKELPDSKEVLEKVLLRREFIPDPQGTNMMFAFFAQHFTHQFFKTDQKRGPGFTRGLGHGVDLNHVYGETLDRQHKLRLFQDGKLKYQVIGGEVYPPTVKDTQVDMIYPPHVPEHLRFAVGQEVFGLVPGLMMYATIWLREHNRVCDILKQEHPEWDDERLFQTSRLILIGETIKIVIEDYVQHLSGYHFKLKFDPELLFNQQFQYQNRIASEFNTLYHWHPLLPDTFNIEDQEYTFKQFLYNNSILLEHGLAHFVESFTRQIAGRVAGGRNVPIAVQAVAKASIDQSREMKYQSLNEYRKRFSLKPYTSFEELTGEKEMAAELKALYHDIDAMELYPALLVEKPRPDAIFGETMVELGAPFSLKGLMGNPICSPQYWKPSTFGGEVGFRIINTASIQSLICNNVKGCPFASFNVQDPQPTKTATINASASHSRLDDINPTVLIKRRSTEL
T2 sequence (Q63921 whole entry): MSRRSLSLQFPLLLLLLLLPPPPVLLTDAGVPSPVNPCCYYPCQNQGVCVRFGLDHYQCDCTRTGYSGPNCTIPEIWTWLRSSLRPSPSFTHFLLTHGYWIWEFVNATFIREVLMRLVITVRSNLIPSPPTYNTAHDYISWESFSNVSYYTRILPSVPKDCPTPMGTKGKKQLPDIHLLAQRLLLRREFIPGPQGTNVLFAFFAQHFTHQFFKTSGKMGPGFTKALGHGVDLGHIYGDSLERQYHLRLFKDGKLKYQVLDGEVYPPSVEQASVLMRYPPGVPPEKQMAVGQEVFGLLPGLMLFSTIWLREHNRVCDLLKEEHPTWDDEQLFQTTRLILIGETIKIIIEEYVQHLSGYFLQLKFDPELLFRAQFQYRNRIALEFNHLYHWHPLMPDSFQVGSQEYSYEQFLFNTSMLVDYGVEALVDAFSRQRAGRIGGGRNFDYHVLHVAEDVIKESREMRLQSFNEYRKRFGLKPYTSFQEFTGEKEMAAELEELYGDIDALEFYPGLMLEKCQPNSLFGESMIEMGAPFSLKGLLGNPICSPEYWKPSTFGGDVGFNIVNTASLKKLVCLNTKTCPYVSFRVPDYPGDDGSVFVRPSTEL
Procedure, shortened: (§3)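 Glycogen-elicited peritoneal PMNs from Sprague-Dawley rats were homogenized at 0 °C in 0.1 M Tris-HCl pH 8.2 with 10 μM NDGA. Compound (DMSO ≤0.1%) was preincubated 5 min at 37 °C, then 8 μM [14C]arachidonic acid with 4 mM glutathione and epinephrine was added for 10 min. TxB2 and PGF2α were measured by TLC and scintillation counting.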

[3] = target: T3, Cyclooxygenase (Rattus norvegicus) (UniProt P35355+Q63921); experiment: as §2; format: protein assay; settings: concentration not given here; procedure, shortened: as §3
[4] = target: T4, Polyunsaturated fatty acid 5-lipoxygenase (Rattus norvegicus, UniProt P12527); experiment: In vitro inhibition of rat polymorphonuclear leukocyte 5-lipoxygenase
T4 sequence (P12527 whole entry): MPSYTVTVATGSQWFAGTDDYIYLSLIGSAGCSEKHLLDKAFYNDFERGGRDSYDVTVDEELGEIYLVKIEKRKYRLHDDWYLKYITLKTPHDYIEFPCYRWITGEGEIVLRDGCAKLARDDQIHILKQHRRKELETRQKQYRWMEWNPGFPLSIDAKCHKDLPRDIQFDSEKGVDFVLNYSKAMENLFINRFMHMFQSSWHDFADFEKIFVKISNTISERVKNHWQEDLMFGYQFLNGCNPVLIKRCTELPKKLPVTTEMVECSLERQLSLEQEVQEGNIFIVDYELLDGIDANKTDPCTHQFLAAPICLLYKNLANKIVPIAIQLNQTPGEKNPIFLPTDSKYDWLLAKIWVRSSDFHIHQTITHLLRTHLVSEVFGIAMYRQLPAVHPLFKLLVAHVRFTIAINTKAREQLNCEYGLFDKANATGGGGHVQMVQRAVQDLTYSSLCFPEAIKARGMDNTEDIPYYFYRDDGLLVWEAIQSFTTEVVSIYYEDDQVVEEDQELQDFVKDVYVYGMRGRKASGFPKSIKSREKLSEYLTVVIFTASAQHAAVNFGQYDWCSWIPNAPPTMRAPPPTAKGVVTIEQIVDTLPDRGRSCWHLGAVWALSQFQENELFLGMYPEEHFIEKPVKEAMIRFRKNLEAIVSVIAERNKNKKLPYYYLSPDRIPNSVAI
Procedure, shortened: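 Intact glycogen-elicited peritoneal PMNs pooled from 4–5 Sprague-Dawley rats (250 g), preincubated 5 min at 30 °C with compound in DMSO (≤0.1% final) plus 1 μM indomethacin. Challenge with [14C]arachidonic acid (4 μM) and A23187 (0.8 μM) for 3 min. Extraction, TLC, 5-HETE by scintillation counting.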

Cavia porcellus [5] = experiment: In vivo inhibitory activity against guinea pig systemic anaphylaxis when administered a compound dose (60 mg/kg) perorally; format: functional; settings: po
Procedure, shortened: (§4)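 Male Hartley guinea pigs sensitised ip with ovalbumin (2.7 mg/kg) plus LPS adjuvant, then challenged 2 weeks later with 1% ovalbumin aerosol for 30 s. Pretreated with pyrilamine, indomethacin and propranolol 20 min before challenge. Compound given in PEG 400 1 h before challenge.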

[6] = target: T5, Cysteinyl leukotriene receptor 1 (Cavia porcellus, UniProt Q2NNR5); experiment: Activity to bind against [3H]LTD4 radioligand in guinea pig
T5 sequence (Q2NNR5 whole entry): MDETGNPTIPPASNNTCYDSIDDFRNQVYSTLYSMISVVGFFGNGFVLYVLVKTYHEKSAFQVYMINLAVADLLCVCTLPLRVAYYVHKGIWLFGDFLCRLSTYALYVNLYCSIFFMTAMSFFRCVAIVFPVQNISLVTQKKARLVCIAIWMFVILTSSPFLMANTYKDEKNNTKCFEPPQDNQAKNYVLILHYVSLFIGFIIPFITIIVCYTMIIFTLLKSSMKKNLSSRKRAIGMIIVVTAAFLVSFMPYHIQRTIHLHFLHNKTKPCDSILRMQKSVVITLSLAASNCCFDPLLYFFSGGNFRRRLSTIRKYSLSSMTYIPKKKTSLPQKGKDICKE

Mus musculus [7] = experiment: In vivo inhibitory activity against mouse ear inflammation when administered a compound dose (1 mg/ear); format: functional
Procedure, shortened: (§5)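 Compound or ethanol vehicle applied topically to one ear of male DBA/2J mice 60 min before arachidonic acid (2 mg/ear). […] Groups of 5 mice.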

[8] = target: T6, Polyunsaturated fatty acid 5-lipoxygenase (Homo sapiens, UniProt P09917); experiment: In vitro inhibition of polymorphonuclear leukocyte derived human 5-lipoxygenase
T6 sequence (P09917 whole entry): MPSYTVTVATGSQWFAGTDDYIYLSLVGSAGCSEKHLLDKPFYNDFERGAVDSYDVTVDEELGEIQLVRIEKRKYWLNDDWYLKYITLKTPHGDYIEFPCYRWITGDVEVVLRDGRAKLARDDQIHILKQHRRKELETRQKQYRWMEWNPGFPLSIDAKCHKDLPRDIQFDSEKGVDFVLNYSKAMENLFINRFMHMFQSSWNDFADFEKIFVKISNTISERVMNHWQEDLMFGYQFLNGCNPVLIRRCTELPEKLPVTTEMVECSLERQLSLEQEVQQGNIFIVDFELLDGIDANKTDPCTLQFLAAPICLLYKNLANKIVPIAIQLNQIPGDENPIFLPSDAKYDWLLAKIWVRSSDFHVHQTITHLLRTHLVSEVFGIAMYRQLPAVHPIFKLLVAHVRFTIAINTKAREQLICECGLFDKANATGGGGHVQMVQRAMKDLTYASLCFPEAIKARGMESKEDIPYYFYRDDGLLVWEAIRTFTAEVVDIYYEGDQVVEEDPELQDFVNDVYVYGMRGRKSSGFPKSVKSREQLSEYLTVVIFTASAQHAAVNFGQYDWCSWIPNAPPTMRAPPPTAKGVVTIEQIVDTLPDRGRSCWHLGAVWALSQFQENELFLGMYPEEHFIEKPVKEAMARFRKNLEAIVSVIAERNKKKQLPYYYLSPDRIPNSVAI
Procedure, shortened: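 PMNs from venous blood of healthy volunteers, isolated by dextran sedimentation and Percoll gradient (>90% pure) and held in Ca/Mg PBS with 1 mg/mL glucose and 1 μM indomethacin. Challenged with calcium ionophore and [14C]arachidonic acid for 3 min. 5-HETE measured by TLC and scintillation counting; IC50 read graphically.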

Cyclooxygenase [9] = target: T2, Cyclooxygenase; experiment: In vitro inhibitory activity against rat polymorphonuclear leukocyte cyclooxygenase; format: protein assay; procedure, shortened: as §3
Mus musculus [10] = experiment: In vivo inhibition of mouse ear inflammation; format: functional; set-up: concentration or dose not given beside the values; procedure, shortened: as §5
Cavia porcellus [11] = organism: Cavia porcellus; experiment: Inhibitory activity against Leukotriene C4 induced contractions; format: functional
Cavia porcellus [12] = organism: Cavia porcellus; experiment: Inhibitory activity against Leukotriene-D4 induced contractions; format: functional
Cyclooxygenase [13] = target: T2, Cyclooxygenase; experiment: In vitro inhibitory activity against polymorphonuclear leukocyte cyclooxygenase; format: protein assay; procedure, shortened: as §3
[14] = target: T7, Polyunsaturated fatty acid 5-lipoxygenase (Homo sapiens) (UniProt P09917); experiment: In vitro inhibitory activity against polymorphonuclear leukocyte 5-lipoxygenase in human cell at 10 uM
T7 sequence (whole entry): T6 sequence (P09917 whole entry)
Procedure, shortened: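 Human PMNs from venous blood of a healthy volunteer (EDTA) were purified by dextran sedimentation, a Percoll gradient and NH4Cl red-cell lysis (>90% pure). They were held in Ca/Mg PBS with 1 mg/mL glucose and 1 μM indomethacin, then challenged with A23187 (0.8 μM) and [14C]arachidonic acid (4 μM) for 3 min. 5-HETE was measured by TLC and scintillation counting.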

[15] = target: T1, Arachidonate 12-lipoxygenase (Rattus norvegicus); experiment: In vitro inhibitory activity against rat platelet 12-lipoxygenase at 10 uM; procedure, shortened: as §1
[16] = target: T3, Cyclooxygenase (Rattus norvegicus); experiment: In vitro inhibitory activity against rat polymorphonuclear leukocyte Prostaglandin G/H synthase at 100 uM; format: protein assay; procedure, shortened: as §3
[17] = test system: 5-lipoxygenase (Cavia porcellus); experiment: Inhibitory activity against polymorphonuclear leukocyte 5-lipoxygenase using guinea pig supernatant at 10 uM
Cavia porcellus [18] = experiment: In vivo inhibitory activity against guinea pig systemic anaphylaxis when administered a compound dose (200 mg/kg) perorally; format: functional; settings: po; procedure, shortened: as §4

Q: `O=C(c1ccc(OCc2ccccc2)cc1)N(O)CCc1ccccc1` was tested. Which inhibition [1] did it give?
A: < 10%

Q: What about the IC50 (Cyclooxygenase [2]) of the same compound?
A: 75000 nM

Q: For `CN(O)C(=O)Cc1ccc(OCc2ccc3ccccc3n2)cc1`, which inhibition [3] is on record?
A: < 10%

Q: And the IC50 [4]?
A: 350 nM

Q: What about the inhibition in vivo at 60 mg/kg (Cavia porcellus [5]) of the same compound?
A: 94%

Q: What about the Ki [6] of the same compound?
A: 1000 nM

Q: And the Inhibition (Mus musculus [7])?
A: 48%

Q: What about the IC50 [8] of the same compound?
A: 1000 nM

Q: For `CN(O)C(=O)Cc1ccc(OCc2ccccc2)cc1`, which IC50 (Cyclooxygenase [9]) is on record?
A: 9000 nM

Q: And the Inhibition (Mus musculus [10])?
A: 65%

Q: What about the IC50 (Cavia porcellus [11]) of the same compound?
A: 4200 nM

Q: And the inhibition in vivo at 60 mg/kg (Cavia porcellus [5])?
A: 83%

Q: And the IC50 (Cavia porcellus [12])?
A: 5000 nM

Q: What about the Ki [6] of the same compound?
A: > 100000 nM

Q: And the IC50 (Cyclooxygenase [13])?
A: < 10000 nM

Q: How did the inhibition [14] turn out when `O=C(CCCc1ccccc1)NCCc1ccccc1` was run?
A: < 10%

Q: What about the inhibition [15] of the same compound?
A: < 10%

Q: What about the inhibition [16] of the same compound?
A: < 10%

Q: And the inhibition [17]?
A: 12%

Q: How did the inhibition in vivo at 200 mg/kg (Cavia porcellus [18]) turn out when `CCCN(O)C(=O)Cc1ccc(OCc2ccccc2)cc1` was run?
A: 0%

Q: And the Inhibition (Mus musculus [10])?
A: 82%

Q: What about the IC50 (Cyclooxygenase [2]) of the same compound?
A: 30000 nM

Q: What about the IC50 [4] of the same compound?
A: 100 nM

Q: And the IC50 [8]?
A: 160 nM
